Test results: ChEMBL document CHEMBL4513216, “Probing the Open Global Health Chemical Diversity Library for Multistage-Active Starting Points for Next-Generation Antimalarials” (ACS Infect Dis, 2020)

Assay: Toxicity liver stage against HepG2, at 10uM
Assay type: cell-based
Parameters: test concentration 10 uM, cell line HepG2-A16-CD81EGFP
Conditions: human, HepG2-A16-CD81EGFP cells; read-out: INHIBITION
In short: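 Uninfected HepG2-A16-CD81EGFP cells, 3 × 10^3 per well, 1536-well, plated on prespotted compound at 10 μM final, parasite-free screening media added to match infected plates; puromycin 10 μM positive, DMSO 0.5% negative; run in parallel with 48 h PbLuc assay at 37 °C, 5% CO2; viability by CellTiter-Glo luminescence, normalized to controls.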

Row | Compound | cytotoxicity at 10 µM
1 | COc1ccnc(NCc2ccccc2Cn2cccn2)n1 | -0.81%
2 | CC(=O)N1CCC(N2CCOC[C@H]2c2nc(-c3ccc(Cl)s3)c[nH]2)CC1 | 2.29%
3 | CS(=O)(=O)NC[C@H]1Cn2c(-c3ccc4c(c3)OCCO4)cnc2CO1 | -11.1%
4 | COCCNC(=O)c1cnc(N(C)C)nc1C | -5.33%
5 | COCC1CN(Cc2ccc(OC)cc2)S(=O)(=O)c2cnccc2O1 (stereo unspecified) | -1.78%
6 | COc1ccc(C(=O)N2CC(=O)N(C3CCC3)CC(O)C2)c(OC)c1 (stereo unspecified) | -0.373%
7 | CCS(=O)(=O)N1CC(=O)N(Cc2ccccc2OC)CC(O)C1 (stereo unspecified) | -95.5%
8 | COC1CN(C(=O)Cc2cccs2)CCC(=O)N(C)c2ccccc21 (stereo unspecified) | -11.6%
9 | CC(C)CNC(=O)c1cn(-c2ccccn2)c(=O)c2ccccc12 | 0.318%
10 | Cc1nc(C)c(CC(=O)NCc2ccc(F)cc2F)s1 | -91.9%
11 | O=C(CN1C(=O)CCC1=O)NCc1cc(C2CC2)n(C2CCCC2)n1 | 1.74%
12 | O=C(NCc1cccs1)C1CCCN(c2cc(-n3cncn3)ncn2)C1 (stereo unspecified) | 0.827%
13 | Cn1c(C(=O)N2CCOCC2)nc2c1CCN(c1ncccn1)C2 | 1.7%
14 | Cn1cc(CN2CCN3C[C@H](Oc4cccnc4)C[C@H]3C2)cn1 | 3.07%
15 | Cc1ccc(CN2C[C@@H]3COC[C@]3(COc3ccc(C#N)cn3)C2)o1 | 0.777%
16 | CCS(=O)(=O)N1CCC2(CC1)CN(c1cncnc1)C(=O)CO2 | 6.91%
17 | Cc1nc(N2CCCC2)nc2c1CCN(C(=O)N(C)C)CC2 | 7.05%
18 | Cc1ccc(-n2nnc(C(=O)O)c2C)c(C)c1 | -0.185%
19 | CC(C)CNC(=O)c1c(-n2cnnn2)sc2c1CCC2 | -4.56%
20 | O=C(NCCCn1ccnc1)C1CCC(=O)N1Cc1cccs1 (stereo unspecified) | -4.94%
21 | CN(Cc1ccc(F)cc1)[C@@H]1CN(S(C)(=O)=O)C[C@H]1O | -3.22%

Row | Compound | cytotoxicity at 10 µM
22 | CN(C(=O)NC1CC1)C1CCN(c2ccc(Cl)cc2)CC1 | -8.39%
23 | Cc1ccc(C(C)NC(=O)N2CCN(C(=O)CC(F)(F)F)CC2)o1 (stereo unspecified) | 43.3%
24 | Cc1ccc(O)c(CNc2cccc(CN3CCN(C)CC3)c2)n1 | -2%
25 | CCOCCOC(C)C(=O)Nc1ccc2ccn(CC(=O)NC)c2c1 (stereo unspecified) | 2.3%
26 | CCc1ccccc1CNC(=O)NCc1cnn(C)c1 | 2.14%
27 | Cc1cc(C)n(CC(C)NC(=O)C2(c3ccc(F)cc3)CC2)n1 (stereo unspecified) | 11.5%
28 | CCN(CCCc1ccccc1C)S(C)(=O)=O | 2.86%
29 | COc1ccc(NC(=O)N2CCC(c3noc(C)n3)CC2)cc1C | 17.2%
30 | O=C(CC1CCCC1)NCCNCc1cccc2c1OCCO2 | -0.912%
31 | Cc1cc(CN2CCN(C(=O)CCc3ccco3)CC2)on1 | -2.6%
32 | CC(C)OCCC(=O)NCCC(=O)N1CCN(c2ccccn2)CC1 | 2.56%
33 | CC(C)c1nn(C)c(N2CCOCC2)c1CNCc1cscn1 | -3.83%
34 | Cc1nc(C2(NC(=O)NCc3cc(C#N)ccc3F)CCCC2)no1 | -4.2%
35 | c1cnn(-c2ccc(CCNC3CCN(C4CC4)C3)cc2)c1 (stereo unspecified) | 2.84%
36 | CN(C)C(=O)N1CCN(C(=O)c2ccc(Cl)c(Cl)c2)C(C)(C)C1 | -4.71%
37 | O=C1CN(CCS(=O)(=O)c2ccc(Cl)cc2)CCN1 | -9.2%
38 | CN(C(=O)c1ccc(OCC(F)F)nc1)c1ccc2c(c1)CCO2 | 13.6%
39 | CC(C#N)CSc1ccccc1NCC(=O)NCc1ccccc1 (stereo unspecified) | -7.89%
40 | O=C(C1CC1)N1CCC2(CC1)OCCO2 | 1.75%
41 | O=C1NCCO[C@H]2CN(C(=O)Cc3cccs3)CC[C@@H]12 | -98.8%
42 | COCCNC(=O)c1nc(-c2cn(C)cn2)n2ccccc12 | -104%

Row | Compound | cytotoxicity at 10 µM
43 | FC(F)(F)c1ccnc(N2CCC(c3nccn3CC3CC3)CC2)n1 | 3.03%
44 | CN(C)CCNCC1(O)CCCN(Cc2cccc(F)c2F)C1=O (stereo unspecified) | -8.71%
45 | CC(C)(O)CCc1cccc(C(=O)N2Cc3cnn(CCO)c3C2)c1 | 4.62%
46 | COCCN1CCC(C(=O)N(C)Cc2cccc(Cl)c2)C1 (stereo unspecified) | -28.6%
47 | CC(C)N1CCC(CC(=O)NCc2cc(O)ncn2)CC1 | 7.81%
48 | COCc1ccc(C(=O)N2CCCN(Cc3ccc(F)cc3)CC2)s1 | -1.78%
49 | CC(=O)N1CCCn2nc(CNC(=O)N3CCCCC3)cc2C1 | -3.91%
50 | CN1CCC(c2n[nH]c(=O)n2-c2cccc(Cl)c2)CC1 | 33.9%
51 | CC1=CCN(S(=O)(=O)c2cccc(C(=O)N3CCCN(C)CC3)c2)CC1 | -2.36%
52 | CC1=NC2(CCN(CC(C)c3ccccc3)CC2)C(=O)N1 (stereo unspecified) | 5.33%
53 | COCCC(=O)N1CCC2(CC1)CC(c1ccccc1)CN(C1CC1)C2 (stereo unspecified) | -0.173%
54 | CCC(CO)N(Cc1cccs1)C(=O)CNS(=O)(=O)c1cccs1 (stereo unspecified) | 4.98%
55 | COCC1CCN(C(=O)c2cn(Cc3ccccc3F)nn2)CC1 | 1.89%
56 | NC(=O)C1CN(c2ncnc3c2Cc2ccccc2OC3)CCO1 (stereo unspecified) | 0.0255%
57 | CCN1CCC2(CC1)c1nc[nH]c1CCN2S(C)(=O)=O | 6.33%
58 | O=C(CC1COCCN1)NCCc1nc(Cc2ccccc2)no1 (stereo unspecified) | -2.81%
59 | CC(C)[C@@H]1CN(Cc2cnc(C3CCCCC3)nc2)C[C@H]1N(C)C | -3.18%
60 | CC(CN1CCCC1)C(=O)NCC1CCN(c2cnn(C)c(=O)c2)CC1 (stereo unspecified) | 0.301%
61 | COc1cccc(CN(C)C(C)c2nccs2)c1OCCn1ccnc1 (stereo unspecified) | -0.21%
62 | CC(C)[C@@H]1CN(Cc2ccccc2C#N)C[C@H]1C(=O)O | 6.3%
63 | Cc1ccc(-c2cc(-c3c(C)nn(CCO)c3C)c(C#N)c(N)n2)cc1 | 15%

Row | Compound | cytotoxicity at 10 µM
64 | CCc1cnc(C)nc1NCc1nc(COC)no1 | 3.24%
65 | O=C1CNCC(C(=O)N2CC(Oc3ccccc3Cl)C2)N1 (stereo unspecified) | 10.9%
66 | O=C1N(Cc2cccc(F)c2F)CCCC1(O)CNCc1ccccn1 (stereo unspecified) | -9.28%
67 | Cc1nnc2n1CCN(C(=O)c1cc3cc(F)ccc3[nH]1)C2 | 3.28%
68 | Cc1ccc(OCCC(=O)N2CCCC(n3nc(C)nc3C)C2)cc1 (stereo unspecified) | -2.15%
69 | CCc1csc(C2CCCN(C(=O)c3ccccn3)C2)n1 (stereo unspecified) | 1.36%
70 | CCCn1nc2c(cc1=O)CN(Cc1nc(C)c(C)o1)CC2 | -6.16%
71 | O=C1COc2ccc(C(=O)NS(=O)(=O)c3ccccc3Cl)cc2N1 | -7.03%
72 | O=C1COc2ccc(C(=O)NS(=O)(=O)c3ccccc3F)cc2N1 | -0.185%
73 | O=C(CCCOc1ccccc1)N1CCCC1Cn1cccn1 (stereo unspecified) | -7.83%
74 | NC(=O)c1cc(C2CCCN(CCCOc3ccc(F)cc3)C2)n[nH]1 (stereo unspecified) | -16.4%
75 | CC(=O)N1CCCN(C(=O)NCCNc2cnccn2)CC1 | -2.28%
76 | c1cc(NCc2ccncc2)nc(C2CCCN2)c1 (stereo unspecified) | -2.55%
77 | O=C([C@@H]1CN(Cc2nccs2)C[C@H]2OCC[C@H]21)N1CCOCC1 | -105%
78 | CC1=N[C@@]2(CC[C@@H]3CNC[C@@H]32)C(=O)N1CC(C)C | 2.98%
79 | CC(=O)N1CCN(Cc2ccccn2)CC2(CC(=O)N(C)C2)C1 (stereo unspecified) | 1.23%
80 | O=C(Cc1ccccn1)N1CCC2(CC1)CC(Oc1ccccn1)CO2 (stereo unspecified) | -0.0273%
81 | CN(C)S(=O)(=O)N1C[C@H](Oc2cccnc2)[C@H]2OCCC[C@H]21 | 14.8%
